Screening results (PubChem)
TLR4 MyD88 comp: inhibitors of TLR4-MyD88 association in cells, primary screen, cell-based, HeLa CL3-4, BLA complementation, FRET ratio | 200,000 compounds, 0.18% hits | inhibition, % at 8.4 µM | HeLa CL3-4 TLR4/MyD88 BLA complementation | Toll-like receptor 4 (Homo sapiens) + Myeloid differentiation primary response protein …; in the data active means inhibition above about 25%;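 further: 0% = vehicle and 100% = reference inhibitor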
MC4R ag barr: MC4R agonists recruiting beta-arrestin, primary screen, cell-based, luminescence, agonist arm of biased-ligand search. Melanocortin receptor 4 (Homo sapiens), P32245. activation, % at 8.9 µM. 360,000 compounds, 0.98% hits. U2OS MC4R beta-arrestin complementation; percent of melanotan II response, DMSO zero;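 active means activation above a per-plate cutoff, the mean activation of sample wells on that plate plus 3 SD, cut at about 8% in these data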
MC4R antag cAMP: MC4R antagonists of cAMP signaling, primary screen, cell-based, TR-FRET, antagonist arm of biased-ligand search. Melanocortin receptor 4 (Homo sapiens), P32245. MC4R-expressing cells, MTII-stimulated cAMP, LANCE TR-FRET. inhibition, % at 6.5 µM. 360,000 compounds, 0.48% hits. AID 540295, 2011;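 active means inhibition above its plate's cutoff, the mean of tested wells on that plate plus 3 SD, cut at about 29% in these data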;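 further: 0% = Melanotan II alone and 100% = Melanotan II plus saturating MCL0020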
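System – human MC4R-expressing U2OS cells · Also added – Melanotan II · Dosing – one concentration, 6.5 µM nominal · Timing – 30-min compound, 1-h challenge, 1-h detection, room temperature · Measured by – Eu-cAMP/anti-cAMP TR-FRET, emission 671 nm · Replicates – singlicate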
MIN6 prolif: inducers of MIN6 beta-cell proliferation, primary screen, ATP luminescence, uHTS; proliferation, % at 10 µM; AID 2380, 2010; 330,000 compounds, 0.29% hits; MIN6 cells proliferation, ATPlite luminescence, 48 h; cells starved in 0.2% serum; 100% = growth in 10% serum;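 active means compounds whose signal lies at least 3.5 SD above the mean of all wells on their plate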;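 further: 0% = DMSO-treated cells in low-serum medium and 100% = 10% serum control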
TLR9-MyD88 block: inhibitors of TLR9-MyD88 association in cells, primary screen, cell-based, CHO, BLA complementation, fluorescence; CCF4 FRET ratio; inhibition, % at 4.98 µM; Toll-like receptor 9 (Homo sapiens) + Myeloid differentiation primary response protein …; 340,000 compounds, 0.21% hits; AID 504734, 2011;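 active means inhibition above the mean over all tested compounds plus 3 SD, cut at about 21% in these data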;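 further: 0% = DMSO only wells and 100% = clavulanate BLA inhibitor control wells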
NOD2 RIPK2 PPI: NOD2-RIPK2 binding disruptors in cells, primary screen, fluorescence, CHO cells, BLA complementation | Receptor-interacting serine/threonine-protein kinase 2 (Homo sapiens), O43353 | CCF4 ratio | inhibition, % at 4.98 µM | 360,000 compounds, 0.38% hits | AID 624267, 2012; in the data active means inhibition above about 21%;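 further: 0% = vehicle only and 100% = reference blocker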
Target sequence (O43353 whole entry, looked up): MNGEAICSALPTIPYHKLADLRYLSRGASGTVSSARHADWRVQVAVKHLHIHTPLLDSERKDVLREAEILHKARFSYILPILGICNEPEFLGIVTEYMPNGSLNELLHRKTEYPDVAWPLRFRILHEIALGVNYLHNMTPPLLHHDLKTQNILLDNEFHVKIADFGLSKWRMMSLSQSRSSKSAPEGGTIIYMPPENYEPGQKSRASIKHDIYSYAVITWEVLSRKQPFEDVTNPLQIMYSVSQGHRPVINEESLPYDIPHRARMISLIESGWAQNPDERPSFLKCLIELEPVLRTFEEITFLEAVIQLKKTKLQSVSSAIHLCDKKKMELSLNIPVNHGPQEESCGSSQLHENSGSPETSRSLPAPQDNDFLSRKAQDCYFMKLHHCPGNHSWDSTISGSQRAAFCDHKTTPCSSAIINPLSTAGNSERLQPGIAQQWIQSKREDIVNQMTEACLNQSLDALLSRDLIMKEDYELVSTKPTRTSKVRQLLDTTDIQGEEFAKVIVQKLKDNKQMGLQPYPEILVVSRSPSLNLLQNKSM
cAMP nonselect: nonselective cAMP signaling inhibitors, parental cells, counter-screen for MC4R biased antagonist project, cell-based, TR-FRET, U2OS, forskolin, triplicate; shares compounds with MC4R antag cAMP; inhibition, % at 6.5 µM; 1,600 compounds, 26% hits; LANCE TR-FRET; AID 602193, 2012;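 active means mean inhibition over triplicates above the low-control well mean plus 3 SD, set per campaign, cut at about 13% in these data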;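 further: signal is single emission at 671 nm which falls as cellular cAMP rises; 0% = forskolin-stimulated wells and 100% = buffer without forskolin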
MC4R antag conf: MC4R cAMP antagonists, retest, confirmation, cell-based, TR-FRET; shares compounds with MC4R antag cAMP; MC4R-expressing cells, MTII-stimulated cAMP; inhibition, % at 6.5 µM; 1,600 compounds, 27% hits; in the data active means inhibition above about 29%;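 further: 0% = agonist stimulated wells alone and 100% = agonist stimulated wells plus saturating reference antagonist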
Active calls of the source: *; . = no result shown. Most compounds without a hit are left out; they make up all but 2.1% or so of the library.

SMILES	TLR4 MyD88 comp	MC4R ag barr	MC4R antag cAMP	MIN6 prolif	TLR9-MyD88 block	NOD2 RIPK2 PPI	cAMP nonselect	MC4R antag conf
Cc1c(C(=O)O)sc(S(=O)(=O)N2CCN(C(=O)CC(C)c3ccccc3)CC2)c1C(=O)O (configuration not stated)	.	-1.4	6.7	.	3.2	-8.2	.	.
c1ccc(-c2nc3c([nH]2)CCc2nonc2-3)cc1	-2.9	-2.2	29.2*	-2.0	-13.2	-10.3	0.6	-2.5
Cc1cccc(NC(=S)N2CCC(NC(=O)C3CCCCC3)CC2)c1	.	0.7	7.0	-2.2	-8.9	-6.1	.	.
COC(=O)c1ccc(COC(=O)CNS(=O)(=O)c2ccc(C)cc2)cc1	-0.2	0.6	39.5*	-3.4	5.5	-3.9	18.8*	25.7
O=C1CC(c2ccccc2F)c2cc3c(cc2N1)CCC3 (configuration not stated)	14.6	-0.3	-5.3	-2.8	-2.1	-2.6	.	.
Cc1ccc(S(=O)(=O)NC2CCCc3ccccc32)cc1C (configuration not stated)	-1.7	3.5	30.8*	-1.3	-0.2	-1.4	-0.7	11.2
CCc1ccc(C(=O)OCC(=O)N(CCOC)c2c(N)n(Cc3ccccc3)c(=O)[nH]c2=O)cc1	.	-1.4	7.8	1.2	-8.0	1.2	.	.
COc1cccc(C(=O)c2c[nH]c(C(=O)NCc3cccnc3)c2)c1	8.4	-1.2	30.3*	1.5	-4.3	-7.2	3.3	12.4
COc1ccc(NC(=O)N(C)C[C@H]2OCc3cnnn3CCCC(=O)N([C@@H](C)CO)C[C@H]2C)cc1	.	-0.4	5.7	.	-6.7	-9.4	.	.
CNc1ccccc(-c2ccc3cc4c(cc3n2)OCO4)c1=O	3.8	1.9	-2.3	-2.5	-0.2	0.6	.	.
CC(C)CN(C(=O)COC(=O)c1cnc(Cl)c(Cl)c1)c1c(N)n(Cc2ccccc2)c(=O)[nH]c1=O	.	-3.4	46.6*	-6.9	0.2	-1.8	11.9	50.8*
CCc1cccc(CC)c1NC(=O)CN1CC(C)SC1=NC1CCCCC1 (configuration not stated)	-0.3	-1.1	9.1	-2.9	1.9	-8.6	.	.
CCOC(=O)c1c(C)[nH]c(C)c1C(=O)COC(=O)c1cc(OC)c(OC)cc1OC	-19.5	0.8	31.7*	-0.9	-2.1	-4.1	-3.7	1.6
CSc1ccc(-c2cccc3nncn23)cc1	.	0.4	-2.6	.	.	-29.6	.	.
Cc1ccc(OCCSc2nc3ccccc3n2CC(=O)O)c(C(C)C)c1	.	-1.2	9.1	-0.5	-8.5	-3.4	.	.
O=C(/C=C/c1ccc(-c2ccccc2[N+](=O)[O-])o1)c1ccccc1	-3.2	-0.1	29.5*	.	2.1	-3.2	1.4	4.0
COc1ccc(N2CC(O)=C(c3nc(-c4ccc(Br)cc4)cs3)C2=N)cc1	6.0	4.2	7.2	-3.5	-3.2	-2.9	.	.
N#Cc1cccc(NC(=O)CN2C(=O)NC(Cc3ccccc3)C2=O)c1 (configuration not stated)	.	0.7	-3.8	1.0	0.2	1.5	.	.
Cc1ccc(N=C(NO)c2cnccc2C(F)(F)F)c(C)c1	.	0.8	30.5*	-0.4	-0.1	-2.9	-0.8	-10.2
O=S(=O)(NCC1CCCO1)c1cc(Cl)ccc1Cl (configuration not stated)	-13.3	0.6	-0.4	0.1	4.0	7.3	.	.
CCOC(=O)CSc1ccc(-c2nc3cc(C)c(C)cc3[nH]2)cn1	11.6	-3.1	33.9*	-5.7	9.8	8.0	8.4	6.1
CC(=O)Oc1ccc2nc(-c3ccc(Br)o3)oc(=O)c2c1	.	1.4	32.0*	-2.7	-7.2	-6.0	6.1	36.2*
Cc1ccc(Oc2ccc(C(F)(F)F)cc2[N+](=O)[O-])c([N+](=O)[O-])n1	.	-0.4	0.3	-1.3	.	-12.6	.	.
CC(C)N1C(=O)S/C(=C/c2ccc3c(c2)n(C)c(=O)n3C)C1=O	2.4	-0.2	-1.6	-2.9	-3.9	1.7	.	.
O=C(CC1C(=O)NCCN1Cc1ccc(-c2ccccc2)cc1)NCCCn1ccnc1 (configuration not stated)	.	1.4	30.7*	-2.8	-2.2	-16.8	-14.3	-24.5
SMILES	TLR4 MyD88 comp	MC4R ag barr	MC4R antag cAMP	MIN6 prolif	TLR9-MyD88 block	NOD2 RIPK2 PPI	cAMP nonselect	MC4R antag conf
O=C(c1c(F)cccc1F)N1CCC(n2nnc3cc(C(F)(F)F)ccc32)CC1	17.6	-0.1	30.8*	-1.3	-3.4	0.2	-0.5	-1.6
COC(=O)CSc1nnc(-c2ccc(NS(=O)(=O)c3ccccc3)cc2)o1	-9.7	0.4	67.9*	-4.4	-7.8	-5.2	11.8	37.1*
CC1CCN(S(=O)(=O)c2ccc(Cl)cc2Br)CC1	-4.5	1.6	5.9	-1.8	-9.8	-13.3	.	.
O=C(COC(=O)/C=C/c1ccccc1Cl)NC1CCCC1	.	-0.6	0.1	1.1	-1.2	-7.4	.	.
COc1ccc(N2CCN(c3ccc(C(=O)O)cc3[N+](=O)[O-])CC2)cc1	.	-0.4	10.0	-0.8	-9.1	-9.5	.	.
CC(C)(C)c1ccc(C(=O)O)c(C(=O)c2ccccc2)c1	-12.3	4.8	30.7*	-4.0	-6.0	-2.8	2.7	-7.8
Cc1cccc(-c2n[nH]c(=S)n2C)c1	-0.6	-2.9	-1.0	-2.5	4.9	-7.4	.	.
O=C1OCCC1Sc1nnc(-c2ccc(F)cc2)n1Cc1ccccc1 (configuration not stated)	5.2	-1.7	32.1*	-2.2	13.1	8.2	25.8*	32.3*
NS(=O)(=O)c1ccc(O)c(NC(=O)c2ccc([N+](=O)[O-])cc2)c1	1.5	-0.9	29.0*	-2.7	-8.8	-2.0	-6.1	-9.0
COC(=O)c1ccc(COC(=O)CCS(=O)(=O)c2ccc(C)cc2)cc1	-8.8	-2.3	8.3	-2.2	0.9	1.5	.	.
